Assay results reported in ChEMBL document CHEMBL3120102, “Structure-based design, synthesis and biological evaluation of novel anthra[1,2-d]imidazole-6,11-dione homologues as potential antitumor agents” (2013).

Experiments:
Format in all cases: functional
MCF7 = assay: Cytotoxicity against human MCF7 cells assessed as growth inhibition after 48 hrs by SRB assay
In short: (§1)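 NCI 60-cell-line screen, five-dose stage: each cell line exposed for 48 h to five concentrations spanning five log steps; cellular protein measured by sulforhodamine B colorimetry. A time-zero cell control and plates without drug are used to derive GI50, TGI and LC50 from log-concentration dose-response curves.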

HOP-62 = assay: Cytotoxicity against human HOP62 cells assessed as growth inhibition after 48 hrs by SRB assay
In short: (§2)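 NCI 60-cell-line five-dose screen at […]. Drug exposure was 48 h, followed by sulforhodamine B protein staining. GI50, TGI and LC50 were calculated against a time-zero control and untreated plates, with dose–response curves plotted from log10 concentration.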

HT-29 = assay: Cytotoxicity against human HT-29 cells assessed as cell growth at 10 uM after 48 hrs by SRB assay; conditions: HT-29, 48 h, read-out: Activity
CAKI-1 = assay: Cytotoxicity against human CAKI-1 cells assessed as cell growth at 10 uM after 48 hrs by SRB assay; conditions: CAKI-1, 48 h, read-out: Activity
[1] = (§3) Cytotoxicity against human OVCAR4 cells assessed as growth inhibition after 48 hrs by SRB assay; conditions: OVCAR-4, 48 h; in short: as §1
OVCAR-4 = assay: as §3; in short: as §1
Malme-3M = assay: Cytotoxicity against human MALME-3M cells assessed as growth inhibition after 48 hrs by SRB assay; in short: as §2
SK-OV-3 = assay: Cytotoxicity against human SKOV3 cells assessed as growth inhibition after 48 hrs by SRB assay; in short: as §1
SNB-19 = assay: Cytotoxicity against human SNB19 cells assessed as growth inhibition after 48 hrs by SRB assay
In short: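 NCI 60-cell-line screen, two stages. Five-dose testing at […]. Cellular protein measured by sulforhodamine B colorimetry after 48 h drug exposure. A time-zero control and drug-free plates are used to derive GI50, TGI and LC50 from dose-response curves plotted as log10 concentration per cell line.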

HCT-116 = assay: Cytotoxicity against human HCT116 cells assessed as growth inhibition after 48 hrs by SRB assay; in short: as §2
A498 = assay: Cytotoxicity against human A498 cells assessed as growth inhibition after 48 hrs by SRB assay; in short: as §2
OVCAR-3 = assay: Cytotoxicity against human OVCAR3 cells assessed as growth inhibition after 48 hrs by SRB assay; in short: as §1
IGROV-1 = assay: Cytotoxicity against human IGROV1 cells assessed as growth inhibition after 48 hrs by SRB assay; in short: as §2
LOX IMVI = assay: Cytotoxicity against human LOXIMVI cells assessed as growth inhibition after 48 hrs by SRB assay; in short: as §2
HCT-15 = assay: Cytotoxicity against human HCT15 cells assessed as growth inhibition after 48 hrs by SRB assay; in short: as §2
MDA-MB-231 = assay: Cytotoxicity against human MDA-MB-231 cells assessed as growth inhibition after 48 hrs by SRB assay; in short: as §1
NCI-H322M = assay: Cytotoxicity against human NCI-H322M cells assessed as growth inhibition after 48 hrs by SRB assay; in short: as §1
HCC 2998 = assay: Cytotoxicity against human HCC2998 cells assessed as growth inhibition after 48 hrs by SRB assay; in short: as §2
KM12 = assay: Cytotoxicity against human KM12 cells assessed as growth inhibition after 48 hrs by SRB assay; in short: as §2
MDA-MB-468 = assay: Cytotoxicity against human MDA-MB-468 cells assessed as growth inhibition after 48 hrs by SRB assay; in short: as §1
SF-268 = assay: Cytotoxicity against human SF268 cells assessed as growth inhibition after 48 hrs by SRB assay; in short: as §1
CCRF-CEM = assay: Cytotoxicity against human CCRF-CEM cells assessed as growth inhibition after 48 hrs by SRB assay; in short: as §2
MDA-MB-435 = assay: Cytotoxicity against human MDA-MB-435 cells assessed as growth inhibition after 48 hrs by SRB assay; in short: as §1
M14 = assay: Cytotoxicity against human M14 cells assessed as growth inhibition after 48 hrs by SRB assay; in short: as §2
COLO 205 = assay: Cytotoxicity against human COLO205 cells assessed as growth inhibition after 48 hrs by SRB assay; in short: as §2
OVCAR-5 = assay: (§4) Cytotoxicity against human OVCAR5 cells assessed as growth inhibition after 48 hrs by SRB assay; in short: as §1
[2] = as §4; conditions: OVCAR-5, 48 h; in short: as §1

In the case of `CN(C)CCCSc1nc2ccc3c(c2[nH]1)C(=O)c1ccccc1C3=O`, the “growth inhibition (GI)” value (MCF7) is reported as “Dose-dependent effect”, the GI50 (MCF7; MCF7, 48 h) is reported as 0.202 µM and the TGI (MCF7; MCF7, 48 h) is reported as 4.21 µM. The “growth inhibition (GI)” value (HOP-62) was “Dose-dependent effect”, the GI50 (HOP-62; HOP-62, 48 h) was 5.9 µM and the TGI (HOP-62; HOP-62, 48 h) was 21.2 µM. The growth at 10 µM (HT-29) was 17.8%, the growth at 10 µM (CAKI-1) was -14.9% and the GI50 [1] was 0.031 µM. For the same compound, the TGI [1] was 5.04 µM, the “growth inhibition (GI)” value (OVCAR-4) was “Dose-dependent effect” and the GI50 (Malme-3M) was 13.9 µM. For the same compound, the TGI (Malme-3M) was 27 µM, the “growth inhibition (GI)” value (Malme-3M) was “Dose-dependent effect” and the CC50 (Malme-3M; read-out: LC50 (the source's name)) was 52.4 µM. For the same compound, the “growth inhibition (GI)” value (SK-OV-3) was “Dose-dependent effect”, the GI50 (SK-OV-3; SK-OV-3, 48 h) was 1.72 µM and the TGI (SK-OV-3; SK-OV-3, 48 h) was 20.7 µM. For the same compound, the “growth inhibition (GI)” value (SNB-19) was “Dose-dependent effect”, the GI50 (SNB-19; SNB-19, 48 h) was 7.2 µM and the TGI (SNB-19; SNB-19, 48 h) was 20.7 µM. For the same compound, the “growth inhibition (GI)” value (HCT-116) was “Dose-dependent effect”, the GI50 (HCT-116; HCT-116, 48 h) was 1.85 µM and the TGI (HCT-116; HCT-116, 48 h) was 8.75 µM. For the same compound, the “growth inhibition (GI)” value (A498) was “Dose-dependent effect”, the GI50 (A498; A498, 48 h) was 12.1 µM and the TGI (A498; A498, 48 h) was 24.8 µM. For the same compound, the CC50 (A498; A498, 48 h, read-out: LC50 (the source's name)) was 51 µM, the “growth inhibition (GI)” value (OVCAR-3) was “Dose-dependent effect” and the GI50 (OVCAR-3; OVCAR-3, 48 h) was 3.73 µM. For the same compound, the TGI (OVCAR-3; OVCAR-3, 48 h) was 18.2 µM, the “growth inhibition (GI)” value (IGROV-1) was “Dose-dependent effect” and the GI50 (IGROV-1; IGROV-1, 48 h) was 0.329 µM. The TGI (IGROV-1; IGROV-1, 48 h) was 12.8 µM, the GI50 (LOX IMVI) was 1.36 µM and the TGI (LOX IMVI) was 3 µM. The “growth inhibition (GI)” value (LOX IMVI) was “Dose-dependent effect”, the “growth inhibition (GI)” value (HCT-15) was “Dose-dependent effect” and the GI50 (HCT-15; HCT-15, 48 h) was 0.68 µM. For the same compound, the TGI (HCT-15; HCT-15, 48 h) was 15 µM, the “growth inhibition (GI)” value (MDA-MB-231) was “Dose-dependent effect” and the GI50 (MDA-MB-231; MDA-MB-231, 48 h) was 4.96 µM. The TGI (MDA-MB-231; MDA-MB-231, 48 h) was 19.3 µM, the GI50 (NCI-H322M) was 0.72 µM and the TGI (NCI-H322M) was 20.6 µM. For the same compound, the “growth inhibition (GI)” value (NCI-H322M) was “Dose-dependent effect”, the “growth inhibition (GI)” value (HCC 2998) was “Dose-dependent effect” and the GI50 (HCC 2998; HCC 2998, 48 h) was 4.14 µM. The TGI (HCC 2998; HCC 2998, 48 h) was 17.7 µM, the CC50 (HCC 2998; HCC 2998, 48 h, read-out: LC50 (the source's name)) was 43.4 µM and the “growth inhibition (GI)” value (KM12) was “Dose-dependent effect”. The GI50 (KM12; KM12, 48 h) was 1.96 µM, the TGI (KM12; KM12, 48 h) was 7.24 µM and the CC50 (KM12; KM12, 48 h, read-out: LC50 (the source's name)) was 27.4 µM. The “growth inhibition (GI)” value (MDA-MB-468) was “Dose-dependent effect”, the GI50 (MDA-MB-468; MDA-MB-468, 48 h) was under 0.01 µM and the TGI (MDA-MB-468; MDA-MB-468, 48 h) was 0.439 µM. The “growth inhibition (GI)” value (SF-268) was “Dose-dependent effect”, the GI50 (SF-268; SF-268, 48 h) was 4.34 µM and the TGI (SF-268; SF-268, 48 h) was 17.7 µM. The GI50 (CCRF-CEM) was 1.29 µM, the TGI (CCRF-CEM) was 4.36 µM and the “growth inhibition (GI)” value (CCRF-CEM) was “Dose-dependent effect”. The “growth inhibition (GI)” value (MDA-MB-435) was “Dose-dependent effect”, the GI50 (MDA-MB-435; MDA-MB-435, 48 h) was 10.4 µM and the TGI (MDA-MB-435; MDA-MB-435, 48 h) was 22.2 µM. The “growth inhibition (GI)” value (M14) was “Dose-dependent effect”, the GI50 (M14; M14, 48 h) was 7.05 µM and the TGI (M14; M14, 48 h) was 20.7 µM. The “growth inhibition (GI)” value (COLO 205) was “Dose-dependent effect”, the GI50 (COLO 205; COLO 205, 48 h) was 3.41 µM and the TGI (COLO 205; COLO 205, 48 h) was 17.1 µM. The “growth inhibition (GI)” value (OVCAR-5) was “Dose-dependent effect”, the GI50 [2] was 12.7 µM and the TGI [2] was 25.9 µM.
